Measured values of several laboratories.
Compare with care: the assays were run in different laboratories.
mreB: mreB (Escherichia coli, UniProt P0A9X4)
Cnr2: Cannabinoid receptor 2 (Cnr2, Mus musculus, UniProt P47936)
G protein-coupled receptor 88: G protein-coupled receptor 88 (Homo sapiens, UniProt Q9GZN0)
CTSL: Procathepsin L (CTSL, Homo sapiens, UniProt P07711)
pol: pol (Feline immunodeficiency virus, UniProt P16088)

| Structure (SMILES) | target | test | test system | setting | quantity | result |
| --- | --- | --- | --- | --- | --- | --- |
| NC1CCCCc2c1[nH]c1ccc(Cl)c(Cl)c21 (stereo not drawn) | mreB | ATPase activity, inhibitor, absorbance | – | – | IC50 | 25000 nM |
| CCCCCCC(C)(C)c1ccc([C@@H]2C[C@H](O)CC[C@H]2CCCO)c(O)c1 | Cnr2 | cAMP, agonist | – | – | EC50 | 0.05 nM |
| O=[As](O)(O)c1ccc(Cc2ccc([As](=O)(O)O)cc2)cc1 | Autotaxin (ENPP2, Homo sapiens, UniProt Q13822) | enzyme activity, inhibitor, absorbance | – | – | Ki | 47.5 nM |
| CC(C)C[C@H]1C(=O)N2CCC[C@H]2[C@]2(O)O[C@](NC(=O)[C@@H]3C=C4c5cccc6[nH]cc(c56)C[C@H]4N(C)C3)(C(C)C)C(=O)N12 | Solute carrier organic anion transporter family member 1B3 (SLCO1B3, Homo sapiens, UniProt Q9NPD5) | transporter uptake, inhibitor, fluorescence | CHO | 30 min, pH 7.4 | IC50 | 2200 nM |
| NC1CCCCc2c1[nH]c1ccc(Br)cc21 (stereo not drawn) | mreB | ATPase activity, inhibitor, absorbance | – | – | IC50 | 44000 nM |
| Cc1nonc1Cn1nnc2c(N3CC[C@H](O)C3)nc(C(C)(C)C)nc21 | Cnr2 | ligand displacement, radioligand | – | cell membranes | Ki | 61 nM |
| CC[C@@H](C)COc1ccc([C@@H](CO)C(=O)N[C@H](C)c2ccccc2)cc1 | G protein-coupled receptor 88 | cAMP, agonist, TR-FRET | – | – | EC50 | 3090 nM |
| CC(C)c1cccc(NC(=O)C2CC(=O)Nc3ccccc32)c1 (stereo not drawn) | CTSL | enzyme activity, inhibitor, FRET | – | – | IC50 | 16800 nM |
| NC1CCCCc2c1[nH]c1cc(Cl)c(Cl)cc21 (stereo not drawn) | mreB | ATPase activity, inhibitor, absorbance | – | – | IC50 | 29000 nM |
| CCCC#Cc1ccc([C@@H](CO)C(=O)N[C@H](C)c2ccccc2)cc1 | G protein-coupled receptor 88 | cAMP, agonist, TR-FRET | – | – | EC50 | 204 nM |
| O=C(NCc1ccc(F)cc1)c1cccc(Nc2ccc(-c3ccccc3)nn2)c1 | Anoctamin-2 (ANO2, Homo sapiens, UniProt Q9NQ90) | ion flux, inhibitor | – | – | IC50 | 8200 nM |
| Cc1cc(/C=C/C#N)cc(C)c1Nc1ccnc(Nc2ccc(C#N)cc2)n1 | pol | binding, SPR | – | – | Kd | 16000 nM |
| Cc1nc([C@@](C)(CC2CC2)NC(=O)c2cc(OCC(F)(F)F)c(C3CC3)cn2)no1 | Cnr2 | cAMP, agonist | – | – | EC50 | 3 nM |
| O=C(/C=C/c1cccc(S(=O)(=O)Nc2ccccc2)c1)NO | Histone deacetylase 4 (HDAC4, Homo sapiens, UniProt P56524) | cell-free assay | – | – | Kd | > 30200 nM |
| O=P(O)(O)Oc1cccc(OP(=O)(O)O)c1 | Signal transducer and activator of transcription 5B, SH2 (STAT5B, Homo sapiens, UniProt P51692) | ligand displacement, FP | – | – | IC50 | 55000 nM |
| CC[C@H](NC(=O)OCc1ccccc1)C(=O)N[C@H](C(=O)N[C@@H](Cc1ccccc1)C(=O)N(C)N(C#N)CCC(N)=O)C(C)(C)C | CTSL | enzyme activity, inhibitor | – | – | Ki | 123 nM |
| CCOC(=O)C(CC)(CCCSCCOCCOCCNc1ccc([N+](=O)[O-])c2nonc12)NC(=O)c1ccc(C2CC2)c(Cc2ccc(F)cc2)n1 (racemic) | Cnr2 | cAMP, agonist | – | – | EC50 | 102 nM |
| Cc1ccnc2c1NC(=O)c1cccnc1N2C1CC1 | pol | binding, SPR | – | – | Kd | 185000 nM |
| CCOC(=O)[C@](CC)(CCC[S+]([O-])CCOCCOCCNC(=O)OC(C)(C)C)NC(=O)c1ccc(C2CC2)c(Cc2ccc(F)cc2)n1 (stereo partly drawn) | Cnr2 | ligand displacement, radioligand | – | cell membranes | Ki | 90 nM |
| CC(C)C[C@@H]1C(=O)N[C@H]([C@@H](C)O)C(=O)N[C@H](C)[C@@H](C)C(=O)O[C@@H](Cc2ccccc2)C(=O)N(C)[C@@H](C(C)C)C(=O)N2CCC[C@H]2C(=O)N(C)[C@H](Cc2ccccc2)C2=N[C@@H](CS2)C(=O)N[C@H](C)C2=N[C@@H](CS2)C(=O)N1C | CTSL | enzyme activity, inhibitor | – | – | IC50 | 21300 nM |
| CCOC(=O)C(CC)(CCCSCCOCCOCCOCCOCCNC(=O)OC(C)(C)C)NC(=O)c1ccc(C2CC2)c(Cc2ccc(F)cc2)n1 (stereo not drawn) | Cnr2 | ligand displacement, radioligand | – | cell membranes | Ki | 93 nM |
| COC(=O)[C@H](CCC(=O)Nc1cccc2c1ccn2Cc1cccc(C(N)=O)c1)NC(=O)OCc1ccccc1 | NAD-dependent protein deacetylase sirtuin-1 (SIRT1, Homo sapiens, UniProt Q96EB6) | enzyme activity, inhibitor | – | – | IC50 | 67000 nM |
| CCOC(=O)C(CC)(CCCSCCOCCOCCOCCNC(=O)OC(C)(C)C)NC(=O)c1ccc(C2CC2)c(Cc2ccc(F)cc2)n1 (stereo not drawn) | Cnr2 | ligand displacement, radioligand | – | cell membranes | Ki | 117 nM |
| NC(=O)[C@@H]1CC(F)(F)CN1C(=O)c1ccc(N2CC(F)(F)C2)c(OCC2CC2)n1 | Cnr2 | ligand displacement, radioligand | – | cell membranes | Ki | 189 nM |
